Published values of several laboratories.
CSF1R autoinhibited: Macrophage colony-stimulating factor 1 receptor, autoinhibited (CSF1R, Homo sapiens, UniProt P07333)
CSF1R: Macrophage colony-stimulating factor 1 receptor (CSF1R, Homo sapiens, UniProt P07333)

| Compound | target | observed | method | tested at | remaining binding [%] |
| --- | --- | --- | --- | --- | --- |
| Cc1cc(-n2nc(Cc3cc(F)cc(C(F)(F)F)c3)nc2C)ccc1C(N)=O | CSF1R autoinhibited | cell-free assay | competition with immobilised ligand | 1 µM | 100 |
| O=C(NCCCN1CCOCC1)c1ccc(Nc2ncc(Cl)c(-c3ccc(Cl)s3)n2)cc1 | CSF1R autoinhibited | binding | competition with immobilised ligand | 1 µM | 42 |
| O=C(Nc1c[nH]nc1C(=O)NC1CCNCC1)c1cc(F)cc(F)c1 | CSF1R autoinhibited | binding | competition with immobilised ligand | 1 µM | 90 |
| O=C(c1ccc(Nc2ncc(Cl)c(-c3ccc(Cl)s3)n2)cc1)N1CCC(N2CCCC2)CC1 | CSF1R autoinhibited | binding | competition with immobilised ligand | 1 µM | 17 |
| C[C@@H]1CN(c2ccc3ncc(-c4ccc5[nH]nc(C6CC6)c5c4)n3n2)C[C@H](C)O1 | CSF1R | binding | competition with immobilised ligand | 50 nM | 100 |
| F[C@@H]1CCN(c2nccc(-c3cnn4ncccc34)n2)C1 | CSF1R autoinhibited | binding | – | 1 µM | 81 |
| COc1cnc(Nc2cccc(S(N)(=O)=O)c2)nc1N1CCN(c2ccccc2)CC1 | CSF1R autoinhibited | binding | competition with immobilised ligand | 1 µM | 99 |
| CN(CCCC(F)(F)F)c1nccc(-c2cnn3ncccc23)n1 | CSF1R | binding | – | 1 µM | 93 |
| CC(=O)c1c(NS(C)(=O)=O)c2cc(-c3ccc(Cl)cc3)c(-c3ccc(Cl)cc3Cl)nc2n(C)c1=O | CSF1R | cell-free assay | competition with immobilised ligand | 1 µM | 100 |
| c1cnn2ncc(-c3ccnc(N4CCC45COC5)n3)c2c1 | CSF1R autoinhibited | binding | – | 1 µM | 64 |
| Cc1nc(NC(=O)N2CCC[C@H]2C(N)=O)sc1-c1ccnc(C(C)(C)C(F)(F)F)c1 | CSF1R | binding | competition with immobilised ligand | 10 µM | 68 |
| Nc1ncc2c(n1)-c1c([nH]c3ccc(C#CC4CC4)cc13)CCCC2 | CSF1R autoinhibited | binding | competition with immobilised ligand | 1 µM | 85 |
| N#Cc1ccccc1CSc1nnc2c(n1)[nH]c1ccccc12 | CSF1R | binding | competition with immobilised ligand | 10 µM | 100 |
| CN(C)c1ncc(F)c(-c2cnn3ncccc23)n1 | CSF1R autoinhibited | binding | – | 1 µM | 69 |
| c1cncc(-c2cccc(Nc3nccc(NC4CCCCC4)n3)c2)c1 | CSF1R autoinhibited | binding | competition with immobilised ligand | 10 µM | 0 |
| CC1CCCN1c1nccc(-c2cnn3ncccc23)n1 (centres unmarked) | CSF1R autoinhibited | binding | – | 1 µM | 99 |
| O=C(NCCCN1CCOCC1)c1ccc(Nc2nccc(-c3cc4ccccc4s3)n2)cc1 | CSF1R | binding | competition with immobilised ligand | 1 µM | 50 |
| O=C(NCC1CCOCC1)c1n[nH]cc1NC(=O)c1c(F)cccc1F | CSF1R autoinhibited | binding | competition with immobilised ligand | 1 µM | 62 |

| Compound | target | observed | method | tested at | remaining binding [%] |
| --- | --- | --- | --- | --- | --- |
| C[C@@H](c1ccc(-n2cnc3c(N)ncnc32)cc1)N1CCc2nn(C)c(Cc3ccccc3)c2C1=O | CSF1R | binding | competition with immobilised ligand | 0.1 µM | 100 |
| CCC(=O)N[C@H]1CC[C@@H](C(=O)N(C)c2ccc(-c3nc4ccccc4o3)cc2)C1 | CSF1R autoinhibited | cell-free assay | competition with immobilised ligand | 1 µM | 56 |
| O=C(c1ccc(Nc2ncc(Cl)c(-c3cc4ccccc4s3)n2)cc1)N1CCC(N2CCCC2)CC1 | CSF1R autoinhibited | binding | competition with immobilised ligand | 1 µM | 56 |
| CNC(=O)[C@@H]1CC[C@@H](n2c(-c3ccc4cnccc4c3)nc3ccc(C(=O)NCc4cccc(C(N)=O)c4)cc32)C1 | CSF1R | binding | competition with immobilised ligand | 1 µM | 100 |
| O=C(c1ccc(Nc2nccc(-c3cc4ccccc4s3)n2)cc1)N1CCC(N2CCCC2)CC1 | CSF1R autoinhibited | binding | competition with immobilised ligand | 1 µM | 77 |
| CNC(=O)Nc1ccc2c(c1)[C@@]1(CC2)OC(=O)N(CC(=O)N(Cc2ccc(F)cc2)[C@@H](C)C(F)(F)F)C1=O | CSF1R autoinhibited | cell-free assay | competition with immobilised ligand | 1 µM | 100 |
| C=CC(=O)N1CCC(C(=O)NCC(=O)N2CCN(c3nc(-c4cnc(N)nc4C(F)F)nc(N4CCOCC4)n3)CC2)CC1 | CSF1R | binding | competition with immobilised ligand | 1 µM | 77 |
| C[C@H]1CCN(c2nccc(-c3cnn4ncccc34)n2)C1 | CSF1R autoinhibited | binding | – | 1 µM | 75 |
| COc1cnc(Nc2cccc(S(N)(=O)=O)c2)nc1N1CCN(c2ccccc2)C(=O)C1 | CSF1R | binding | competition with immobilised ligand | 1 µM | 100 |
| CS(=O)(=O)N1CCCC(NC(=O)[C@H](CCC2CCCCC2)NC(=O)c2ccc(CNc3ncnc4c3nnn4-c3ccccc3)cc2)C1 (some centres unmarked) | CSF1R autoinhibited | cell-free assay | competition with immobilised ligand | 0.1 µM | 100 |
| COc1ncc2cc3ccccc3nc2c1C#N | CSF1R autoinhibited | cell-free assay | competition with immobilised ligand | 5 µM | 97 |
| O=C(O)[C@H]1[C@H](Cn2nnc3ccccc3c2=O)CC[C@@H]1C(=O)c1ccc(OCCC2CCOCC2)cc1 | CSF1R autoinhibited | cell-free assay | competition with immobilised ligand | 1 µM | 100 |
| CCN1CCN(Cc2ccc(C(=O)Nc3ccc(C)c(Oc4ccc5c(c4)CC(=O)N5)c3)cc2C(F)(F)F)CC1 | CSF1R autoinhibited | binding | competition with immobilised ligand | 1 µM | 100 |
| O=C(Nc1ccc(Oc2ccc(F)cc2)cc1)N1CCc2ncccc2[C@H]1c1ccc(F)cc1 | CSF1R autoinhibited | cell-free assay | competition with immobilised ligand | 1 µM | 95 |
| Cc1cnc(Nc2ccc(C(=O)N3CCC(N4CCCC4)CC3)cc2)nc1-c1cc2ccccc2s1 | CSF1R | binding | competition with immobilised ligand | 1 µM | 12 |
| N[C@H]1CCN(c2nccc(-c3cnn4ncccc34)n2)C1 | CSF1R autoinhibited | binding | – | 1 µM | 100 |
| CC(=O)N1CCC(c2ccc(C(=O)NC3=NCCN3)cc2C(F)(F)F)CC1 | CSF1R | cell-free assay | competition with immobilised ligand | 1 µM | 100 |
